Data set [1] in a line: Therapeutic index, ratio of CC50 for human MT2 cells to EC50 for HIV1 NL4-3 infected in human MT2 cells. In kind it is cell-based. Particulars: read-out: TI. Put shortly: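 TI was the mean CC50 (XTT, uninfected MT-2) divided by the mean EC50, determined for each cell line in each experiment.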
The test system of data set [2] is Human immunodeficiency virus 1. The experiment in a line: Antiviral activity against HIV1 Ba-L infected in human PM1 cells assessed as inhibition of viral p24 antigen production after 5 days. The format is functional, organism-based. Conditions: Human immunodeficiency virus 1, Ba-L, PM1, 120 h. Put shortly: (§1)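 PM1 cells (NL4-3, Ba-L) or MT-2 cells (92HT594, 92HT599) were infected at MOI 0.16 for 2 h and washed. They were plated at 1 × 10⁴ cells/well (2 × 10⁵/ml) onto half-log compound dilutions. Supernatant p24 was quantified by ELISA at day 5. EC50 was the concentration giving a 50% decrease versus infected, compound-free cells.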

Data set [3] in a line: Therapeutic index, ratio of CC50 for human PM1 cells to EC50 for HIV1 Ba-L infected in human PM1 cells. Particulars: read-out: TI. In kind it is cell-based. Put shortly:
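PM1 cells infected at MOI 0.16 for 2 h, washed, then seeded at 1 × 10⁴ cells/well on half-log compound dilutions. After 5 days, supernatant p24 antigen was quantified by ELISA kit. EC50 is the concentration halving p24 versus infected untreated cells. CC50 was measured in PM1 cells by XTT formazan at 450 nm. TI is CC50 divided by EC50.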

Data set [4] concerns Human immunodeficiency virus 1. Description: Antiviral activity against HIV1 RF infected in human CEM-SS cells assessed as protection against virus-induced cytopathogenicity after 6 days by XTT assay. In kind it is functional, organism-based. Conditions: Human immunodeficiency virus 1, RF, 144 h. In a few lines: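 Host cells were infected with NL4-3 or IIIB (MOI 0.08) or RF (MOI 0.025–0.819) and seeded at 2 × 10⁴/well onto half-log compound dilutions. After 6 days, XTT/PMS was added for 4 h and formazan was read at 450 nm. EC50 was the concentration giving 50% of the formazan of uninfected, compound-free cells.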

Data set [5] concerns Human immunodeficiency virus 1. Description: Antiviral activity against HIV1 92HT594 infected in human MT2 cells assessed as inhibition of viral p24 antigen production after 5 days. The format is functional, organism-based. Particulars: Human immunodeficiency virus 1, 92HT594, MT2, 120 h. In a few lines:
as §1

The test system of data set [6] is Human immunodeficiency virus 1. The experiment in a line: Antiviral activity against HIV1 harboring spacer peptide A1V mutant protein infected in human HeLa cells assessed as decrease in viral infection after […] by beta-galactosidase reporter gene assay. In kind it is functional, organism-based. Conditions: Human immunodeficiency virus 1, HeLa. Put shortly: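 MT-2 cells were infected for 2 h with wild-type NL4-3 or recombinant NL4-3 carrying CA I201V or SP1 A1V. They were then cocultured with HeLa CD4 LTR/beta-Gal indicator cells in serially diluted compound. Beta-gal reporter was read after 4 days. EC50s are means ± SD of 3–6 experiments. Fold change is mutant EC50 divided by wild-type EC50.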
For orientation: Reporter assays use an easily measured gene product as a stand-in for the process of interest.

The subject of data set [7] is Human immunodeficiency virus 1. Description: Antiviral activity HIV1 92BR030 infected in human PBMC after 7 days by scintillation counting. In kind it is functional, organism-based. Conditions: Human immunodeficiency virus 1, 92BR030, 168 h. In a few lines:
(§2)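 Fresh PBMCs from HIV/HBV-seronegative donors were PHA-stimulated (4 μg/ml, 48–72 h) and kept with IL-2 (20 U/ml), with at least two donors pooled. Cells were seeded at 5 × 10⁴/well and infected (final MOI ≅0.1) with nine compound concentrations in triplicate wells. After 7 days, reverse transcriptase activity was measured in cell-free supernatant.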

Data set [8] has as its system Human immunodeficiency virus 1. The experiment in a line: Antiviral activity HIV1 92HT594 infected in human PBMC after 7 days by scintillation counting. Particulars: Human immunodeficiency virus 1, 92HT594, 168 h. In kind it is functional, organism-based. Put shortly: (§3)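 PBMCs came from buffy coats pooled from 3–4 seronegative donors, were PHA-stimulated (1.5 μg/ml, 3 days) and frozen. Thawed cells were infected 1 h at 37°C with virus input set by TCID50, then pelleted and resuspended in IL-2 (10 ng/ml). They were plated at 4 × 10⁵ cells/ml onto compounds for 7 days at 37°C. Supernatant RT activity was measured by Quan-T-RT scintillation assay.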

Data set [9] concerns Human immunodeficiency virus 1. Description: Antiviral activity HIV1 92HT596 infected in human PBMC after 7 days by scintillation counting. Particulars: Human immunodeficiency virus 1, 92HT596, 168 h. In kind it is functional, organism-based. In a few lines:
as §3

Data set [10] has as its system Human immunodeficiency virus 1. The experiment in a line: Antiviral activity HIV1 92HT599 infected in human PBMC after 7 days by scintillation counting. The format is functional, organism-based. Particulars: Human immunodeficiency virus 1, 92HT599, 168 h. In a few lines:
as §3

In data set [11] the test system is Human immunodeficiency virus 1. The experiment in a line: Antiviral activity HIV1 92US072 infected in human PBMC after 7 days by scintillation counting. In kind it is functional, organism-based. Particulars: Human immunodeficiency virus 1, 92US072, 168 h. In a few lines:
as §2

For data set [12], the system named is Human immunodeficiency virus 1. Description: Antiviral activity HIV1 92US076 infected in human PBMC after 7 days by scintillation counting. Particulars: Human immunodeficiency virus 1, 92US076, 168 h. In kind it is functional, organism-based. In a few lines:
as §2

Data set [13] concerns Human immunodeficiency virus 1. Description: Antiviral activity HIV1 93BR021 infected in human PBMC after 7 days by scintillation counting. In kind it is functional, organism-based. Conditions: Human immunodeficiency virus 1, 93BR021, 168 h. In a few lines: as §2
For data set [14], the system named is Human immunodeficiency virus 1. The experiment in a line: Antiviral activity HIV1 98IN022 infected in human PBMC after 7 days by scintillation counting. The format is functional, organism-based. Particulars: Human immunodeficiency virus 1, 98IN022, 168 h. In a few lines: as §3
The nature of data set [15]: Therapeutic index, ratio of CC50 for human PBMC to EC50 for HIV1 3B infected in human PBMC. Conditions: read-out: TI. In a few lines:
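TI was the mean PBMC CC50 divided by the mean EC50 from the 7-day PBMC reverse transcriptase assay.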

The nature of data set [16]: Therapeutic index, ratio of CC50 for human PBMC to EC50 for HIV1 NL4-3 infected in human PBMC. Particulars: read-out: TI. In a few lines:
(§4)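 Frozen PHA-stimulated (1.5 μg/ml, 3 days) buffy-coat PBMCs pooled from three or four seronegative donors. Infected with a TCID50-based virus input per 10⁶ cells for 1 h at 37°C, then pelleted and resuspended in 10 ng/ml IL-2. Plated at 4 × 10⁵ cells/ml on compound dilutions for 7 days at 37°C. Supernatant RT measured by Quan-T-RT. TI is mean CC50 divided by mean EC50.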

The nature of data set [17]: Therapeutic index, ratio of CC50 for human PBMC to EC50 for HIV1 92BR017 infected in human PBMC. Conditions: read-out: TI. In a few lines: as §4
Data set [18] in a line: Therapeutic index, ratio of CC50 for human PBMC to EC50 for HIV1 92BR030 infected in human PBMC. Conditions: read-out: TI. In a few lines:
(§5)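 PHA-stimulated (4 μg/ml, 48 to 72 h) PBMCs pooled from at least two seronegative donors, kept with 20 U/ml IL-2, plated at 5 × 10⁴ cells/well. Infected with clinical isolate (final MOI ≅0.1) alongside nine compound concentrations in triplicate wells, 7 days. Supernatant reverse transcriptase activity measured. TI is mean PBMC CC50 divided by mean EC50.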

Data set [19] in a line: Therapeutic index, ratio of CC50 for human PBMC to EC50 for HIV1 92US076 infected in human PBMC. Conditions: read-out: TI. Put shortly:
as §5

Data set [20] is described as follows: Therapeutic index, ratio of CC50 for human PBMC to EC50 for HIV1 93BR021 infected in human PBMC. Particulars: read-out: TI. Put shortly:
as §5

A short description of data set [21]: Therapeutic index, ratio of CC50 for human PBMC to EC50 for HIV1 93BR029 infected in human PBMC. Particulars: read-out: TI. Put shortly: as §4
Data set [22] is described as follows: Therapeutic index, ratio of CC50 for human PBMC to EC50 for HIV1 93TH074 infected in human PBMC. Conditions: read-out: TI. In a few lines: as §4
The nature of data set [23]: Therapeutic index, ratio of CC50 for human PBMC to EC50 for HIV1 CMU06 infected in human PBMC. Particulars: read-out: TI. Put shortly:
as §4

Where only a bound is given, the exact number is not on record here.

For `CC(C)(C)c1ccc(C(Cn2cccc(C(F)(F)F)c2=O)NC2Cc3ccccc3C2)cc1` (stereo not drawn), the selectivity ratio is 53 in [1]; 4 in data set [3]; 53 in data set [15]; 155 in data set [16]; 142 in [17]; below 1 in [18]. In addition, the selectivity ratio in data set [19] turned out to be 2430; in [20] it was 425; in data set [21] it was 30; in data set [22], 142; in data set [23], 14. Further, the EC50 in [2] is 5.3 µM; in data set [4], above 20 µM; in [5], 0.24 µM; in [6], above 3.2 µM; in [7], above 17 µM; in data set [8], 1.1 µM. The EC50 in [9] was 0.32 µM; in data set [10], 1.4 µM; in data set [11], 0.005 µM; in data set [12], 0.007 µM; in [13], 0.04 µM; in data set [14], 1.3 µM.

As a reminder, the EC50 is the concentration needed to bring the measured effect to its halfway point.

The record behind these values is ChEMBL document CHEMBL1649302, “New small-molecule inhibitor class targeting human immunodeficiency virus type 1 virion maturation” (Antimicrob Agents Chemother, 2009).
